Data on nine molecules can be found in ChEMBL document CHEMBL1127427, “Effect of molecular manipulation on the estrogenic activity of a brain-targeting estradiol chemical delivery system” (J Med Chem, 1994).

Data set [1] is described as follows: Compound was evaluated for oxidation rate constant in liver homogenate. Format: ADME, tissue-based. The settings on record: tissue homogenate. The method in brief:
(§1)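 Male Sprague-Dawley rats were PBS-perfused and their organs homogenized in PBS: brain 2% w/v, liver 1.0% w/v. Compound loss followed by the fall in 360 nm absorbance. Pseudo-first-order rate constant taken from log(A360) versus time. Triplicate runs; half-life given as mean ± SEM.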

The species named for data set [2] is Rattus norvegicus. The experiment in a line: Compound is tested in male rats for its effect on the prostate weight. In kind it is functional, Prostate gland. Also on record: concentration or dose not given beside the values. The method in brief: (§2)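 Adult male Sprague-Dawley rats (175–200 g) received a single iv tail-vein dose of 0.025 mmol/kg (equal to 5 mg/kg E2-CDS) or DMSO vehicle (0.5 mL/kg). Weighed daily for 14 days. Euthanized at day 14; organ excised and weighed. Expressed as mg per 100 g body weight, mean ± SEM, n=6.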

For data set [3], the system named is Rattus norvegicus. The experiment in a line: Compound is evaluated for effect on serum estradiol, 14 days subsequent to a single intravenous dose determined by means of a radioimmunoassay. Format: functional, organism-based. In a few lines: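 Adult male Sprague-Dawley rats (175–200 g), conscious and restrained, given a single tail-vein iv injection of 0.025 mmol/kg (equal to 5 mg/kg E2-CDS) or DMSO vehicle (0.5 mL/kg). Serum taken at day 14. Estradiol measured in duplicate by Coat-a-Count RIA. Antibody cross-reactivity with E2-Q+ <0.1%; detection limit 10 pg/mL. Mean ± SEM.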

Data set [4] can be described thus: Compound was evaluated for first order half-life in liver homogenate. Format: ADME, tissue-based. The method in brief:
as §1

Data set [5] can be described thus: Compound was evaluated for first order half-life in brain homogenate. In kind it is ADME, tissue-based. In a few lines: as §1
Data set [6] is filed under the species Rattus norvegicus. The experiment in a line: Compound was tested in male rats for its effect on the seminal vesicle weight. In kind it is functional. Also on record: concentration or dose not given beside the values. The method in brief:
as §2

Data set [7] can be described thus: Compound was evaluated for oxidation rate constant in brain homogenate. In kind it is ADME, tissue-based. The method in brief: as §1
The species entered for data set [8] is Rattus norvegicus. The experiment in a line: Compound is tested in male rats for its effect on the pituitary weight. In kind it is functional. Also on record: concentration or dose not given beside the values. In a few lines: as §2

The half-life is the time needed for the level to fall by half in the phase considered. For `CCCCCCN1C=CCC(C(=O)O[C@H]2CC[C@H]3[C@@H]4CCc5cc(O)ccc5[C@H]4CC[C@]23C)=C1`, the k was 0.0123 min⁻¹ in data set [1] and 0.00268 min⁻¹ in data set [7]. The values for the Activity in the data set listed under Rattus norvegicus [2], in the data set filed under Rattus norvegicus [6] and in the data set filed under Rattus norvegicus [8] were 66.26%, 95.66% and 5.28%, respectively. Besides, the Concentration in the data set with Rattus norvegicus [3] came out at 37.4 pg/mL. The half-life was 0.933 h in data set [4] and 4.32 h in data set [5].

For the molecule `C[C@]12CC[C@@H]3c4ccc(O)cc4CC[C@H]3[C@@H]1CC[C@@H]2OC(=O)C1=CN(Cc2ccccc2)C=CC1`, the k in data set [1] was 0.00892 min⁻¹; in data set [7] it was 0.00238 min⁻¹. Also, the values for the Activity in the data set listed under Rattus norvegicus [2], in the data set filed under Rattus norvegicus [6] and in the data set listed under Rattus norvegicus [8] were 67.38%, 97.43% and 4.86%, respectively. Besides, the Concentration with Rattus norvegicus [3] was determined as 42 pg/mL. For the same molecule, the half-life in data set [4] is 1.32 h; in data set [5], 4.8 h.

As for `CC(C)N1C=CCC(C(=O)O[C@H]2CC[C@H]3[C@@H]4CCc5cc(O)ccc5[C@H]4CC[C@]23C)=C1`, the k in data set [1] was determined as 0.0263 min⁻¹; in data set [7] it was 0.0058 min⁻¹. In addition, the Activity in the data set listed under Rattus norvegicus [2] stood at 68.64%; in the data set filed under Rattus norvegicus [6] it was 104.62%; in the data set listed under Rattus norvegicus [8] it was 4.86%. Also, in the data set with Rattus norvegicus [3], the Concentration is 43.6 pg/mL. Also, the figures for the half-life in data set [4] and in data set [5] were 0.433 h and 2 h, respectively.

As for `CCCN1C=CCC(C(=O)O[C@H]2CC[C@H]3[C@@H]4CCc5cc(O)ccc5[C@H]4CC[C@]23C)=C1`, the k in data set [1] was 0.0153 min⁻¹; in data set [7] it was 0.00736 min⁻¹. The Activity in the data set listed under Rattus norvegicus [2] worked out at 46.4%; in the data set listed under Rattus norvegicus [6], 85.97%; in the data set listed under Rattus norvegicus [8], 5.32%. This molecule came in with a Concentration with Rattus norvegicus [3] of 42.9 pg/mL. The half-life in data set [4] was found to be 0.867 h; in data set [5], 1.57 h.

Turning to `C[C@]12CC[C@@H]3c4ccc(O)cc4CC[C@H]3[C@@H]1CC[C@@H]2OC(=O)C1=CN(CCCO)C=CC1`, the k in data set [1] was found to be 0.0242 min⁻¹; in data set [7], 0.00567 min⁻¹. For the same molecule, the Activity in the data set filed under Rattus norvegicus [2] came out at 75.22%; in the data set filed under Rattus norvegicus [6] it was 106.49%; in the data set listed under Rattus norvegicus [8], 4.6%. The same molecule gave a Concentration in the data set on Rattus norvegicus [3] of 44.3 pg/mL. The half-life is 0.483 h in data set [4] and 2.05 h in data set [5].

For `CN1C=CCC(C(=O)O[C@H]2CC[C@H]3[C@@H]4CCc5cc(O)ccc5[C@H]4CC[C@]23C)=C1`, the k in data set [1] turned out to be 0.0815 min⁻¹; in data set [7] it was 0.00577 min⁻¹. Further, the Activity in the data set filed under Rattus norvegicus [2] is recorded as 35.75%; in the data set listed under Rattus norvegicus [6], 68.15%; in the data set filed under Rattus norvegicus [8], 6.46%. Also, the Concentration in the data set with Rattus norvegicus [3] turned out to be 53 pg/mL. Moreover, the half-life in data set [4] was found to be 0.533 h; in data set [5], 2.02 h.

As to `CCN1C=CCC(C(=O)O[C@H]2CC[C@H]3[C@@H]4CCc5cc(O)ccc5[C@H]4CC[C@]23C)=C1`, the k in data set [1] turned out to be 0.0323 min⁻¹; in data set [7], 0.00353 min⁻¹. Further, the Activity in the data set filed under Rattus norvegicus [2] was 32.06%; in the data set filed under Rattus norvegicus [6], 70.75%; in the data set listed under Rattus norvegicus [8], 6.17%. In the data set with Rattus norvegicus [3], this molecule registered a Concentration of 37.7 pg/mL. The half-life in data set [4] is 0.367 h; in data set [5], 3.3 h.

For the molecule `C[C@]12CC[C@@H]3c4ccc(O)cc4CC[C@H]3[C@@H]1CC[C@@H]2OC(=O)C1=CN(CC2CC2)C=CC1`, the values for the k in data set [1] and in data set [7] were 0.0183 min⁻¹ and 0.00611 min⁻¹, respectively. Further, the Activity in the data set filed under Rattus norvegicus [2] is 54.31%; in the data set listed under Rattus norvegicus [6], 97.29%; in the data set filed under Rattus norvegicus [8] it was 4.4%. This molecule also registered a Concentration in the data set on Rattus norvegicus [3] of 40.4 pg/mL. Moreover, the half-life in data set [4] came out at 0.633 h; in data set [5], 1.9 h.

Take `C[C@]12CC[C@@H]3c4ccc(O)cc4CC[C@H]3[C@@H]1CC[C@@H]2O` [ESTRADIOL]: the figures for the Activity in the data set listed under Rattus norvegicus [2], in the data set filed under Rattus norvegicus [6] and in the data set listed under Rattus norvegicus [8] were 62.26%, 107.36% and 3.88%, respectively. Also, in the data set with Rattus norvegicus [3], the Concentration came to 22.2 pg/mL.
